Source: PubChem BioAssay (several laboratories)
Vif inh: HIV Vif inhibition. 340,000 tested, 0.35% active. AID 602346. inhibition, % at 7.49 µM. HEK293T cells, Vif self-association by quenched fluorescence, imaging, 24 h; in the data active means inhibition above about 50%, passing the limit was not always enough; inconclusive means no clear call, values can overlap the other calls; inactive means below about 31%
Myeloid diff 2: myeloid differentiation induction; 360,000 tested, 1% active; ER-HoxA9 myeloid progenitors, lysozyme-GFP differentiation, flow cytometry; calls only at 10 µM; AID 624256;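 active means normalized GFP-positive differentiation at or above the plate's own cutoff, the solvent-only control mean plus 3 SD; inconclusive means no clear call, values can overlap the other calls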;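 further: cells exposed to compound for four days before flow analysis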
T cell HTS: T cell immune modulation candidate; 2C CD8+ T cell-vesicle binding, flow cytometry; hits give low values; response (vesicle binding), % at 7 µM; 330,000 tested, 0.068% active; AID 2052;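 active means response, share of CD8 T cells binding vesicles, and their 90th percentile fluorescence all below set limits, cut at about 80% in these data, passing the limit was not always enough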;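 further: values below 100% mean blocked vesicle binding to the CD8+ T cells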
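Assay system – 2C mouse CD8+ T cells · Also added – QL9-loaded Drosophila micro-vesicles · Timing – Cell–vesicle co-incubation 1.5 h at 37 °C, staining 20 min on ice · Signal – flow cytometry of vesicle-bound cells · Measure – percent CD8+ FL2 mean versus row control · Controls – Peptide-free naked vesicles (low) and QL9 vesicles with 0.7% DMSO vehicle (high)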
Pemphigus Ab inh: inhibitors of pemphigus antibody binding to human desmoglein-3; P32926; DSG3-coupled beads, scFv-anti-DSG3-GFP binding, flow cytometry; hits give low values; binding (percent of control), % at 10 µM; 310,000 tested, 0.48% active;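 active means binding more than 3 SD below its plate's average and above zero; inconclusive means below that plate limit but binding exactly zero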;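 further: hits lower antibody fragment binding to DSG3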
Target sequence (P32926 whole entry, looked up, the tested form may be a part): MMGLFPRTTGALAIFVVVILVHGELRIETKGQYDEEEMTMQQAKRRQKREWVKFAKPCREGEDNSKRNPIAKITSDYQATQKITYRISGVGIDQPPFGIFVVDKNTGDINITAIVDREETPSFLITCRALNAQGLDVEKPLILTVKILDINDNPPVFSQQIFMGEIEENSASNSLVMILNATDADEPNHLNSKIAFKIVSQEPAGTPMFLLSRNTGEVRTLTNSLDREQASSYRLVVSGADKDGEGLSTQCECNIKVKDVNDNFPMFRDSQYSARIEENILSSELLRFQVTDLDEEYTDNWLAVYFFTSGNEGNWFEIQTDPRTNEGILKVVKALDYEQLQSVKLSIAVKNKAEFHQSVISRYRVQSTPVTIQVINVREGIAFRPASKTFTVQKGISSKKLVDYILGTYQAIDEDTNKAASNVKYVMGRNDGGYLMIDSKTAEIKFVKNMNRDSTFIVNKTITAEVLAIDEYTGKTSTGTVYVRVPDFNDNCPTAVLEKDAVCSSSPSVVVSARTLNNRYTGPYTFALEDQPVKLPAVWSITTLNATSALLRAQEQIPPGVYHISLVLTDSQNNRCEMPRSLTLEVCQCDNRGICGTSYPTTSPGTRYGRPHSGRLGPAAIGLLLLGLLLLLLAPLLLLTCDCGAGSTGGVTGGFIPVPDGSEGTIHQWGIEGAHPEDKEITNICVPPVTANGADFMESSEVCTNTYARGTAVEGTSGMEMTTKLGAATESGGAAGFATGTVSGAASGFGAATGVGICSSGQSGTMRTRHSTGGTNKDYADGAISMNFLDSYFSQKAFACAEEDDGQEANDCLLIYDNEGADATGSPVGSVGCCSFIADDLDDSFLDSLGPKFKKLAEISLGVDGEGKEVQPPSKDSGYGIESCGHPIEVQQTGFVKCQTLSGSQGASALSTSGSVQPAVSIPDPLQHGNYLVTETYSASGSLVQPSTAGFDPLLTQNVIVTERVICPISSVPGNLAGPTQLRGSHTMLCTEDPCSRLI
Starred values were filed as active, the others as inactive; i = inactive; ? = inconclusive; · = no result shown; + = active, no number; ! = a repeat was not active. Sampled rows, rich in hits. Any-hit rate of the full collection: about 1.7%.

SMILES | Vif inh | Myeloid diff 2 | T cell HTS | Pemphigus Ab inh
COc1ccc2cc(C(=O)COC(=O)COc3ccc4c(C)cc(=O)oc4c3)ccc2c1 | 2 | i | 238 | 69*
C/C(=N\Nc1ccc(Cl)c(C(=O)O)c1)c1cccc2ccccc12 | 65* | i | 290 | 112
CC1(C)CCN2CCC(C)(C)c3c(O)ccc1c32 | · | + | 180 | 175
O=S(=O)(Cc1ccccc1)C(CCCc1ccccc1)S(=O)(=O)Cc1ccccc1 | -10 | + | · | 137
O=C(O)c1ccc(CSc2nc3ccccc3c(=O)n2-c2ccccc2)cc1 | 27 | i | 176 | 92
O=C(/C=C/c1cccc(F)c1)Nc1cc(S(=O)(=O)N2CCOCC2)ccc1N1CCCC1 | -2 | i | 258 | -24*
CNc1c2c(nn1C)CCCC2 | -9 | +! | · | 103
CCc1ccc2c(c1)NC(=O)C2(C)Cc1ccccc1OC (stereo unspecified) | -10 | i | · | ·
Cc1ccccc1C1CC(=O)Oc2cc(O)ccc21 (stereo unspecified) | 63* | i | · | 100
COCCNc1nc(Oc2cccc3ccccc23)c2sccc2n1 | -4 | i | · | ·
Cc1ccc2cc(-c3noc(C4CCCO4)n3)c(=O)[nH]c2c1 (stereo unspecified) | 11 | i | 365 | 98
O=C(CNC(=S)NC(=O)c1ccc(Cl)cc1)c1ccccc1 | -1 | i | 364 | 103
Cc1nn(C)c(C)c1N1C(=O)c2cccc3c(N)ccc(c23)C1=O | i | + | 188 | 101
Cc1ccc(NS(=O)(=O)c2cc(C(=O)N(C)C3CCN(C)CC3)ccc2Cl)cc1Cl | -4 | i | 278 | 107
O=S(=O)(Nc1nc2ccccc2nc1NCc1ccco1)c1cccs1 | 11 | + | 116 | ·
COc1cc[n+]([O-])cc1[N+](=O)[O-] | 14 | i | · | 88
Cc1ccc(-n2ncc3c(N4CCCC(C)C4)ncnc32)c(C)c1 (stereo unspecified) | -9 | i | 43* | 102
COc1ccc(OC)c(NC(=O)C2(C)CCN2Cc2ccc(SC)cc2)c1 (stereo unspecified) | -5 | i | · | ·
Fc1cccc(Nc2nc(N3CCOCC3)nc(N3CCOCC3)n2)c1 | 15 | i | 112 | 94
Cc1cc(C)c([N+](=O)[O-])cc1NCC(=O)N1CCN(c2ccccc2)CC1 | -2 | + | 340 | 111
CC(C)n1ncc2c(C(=O)NCC(=O)Nc3ccccc3Br)cc(C3CC3)nc21 | 10 | i | 421 | 104
COc1ccccc1Cc1c(C2CCCCC2)nc2c3ccccc3ccn12 | · | i | · | ·
CCCn1cc(NC(=O)c2cc(-c3ccccc3)on2)cn1 | 2 | i | 342 | 96
O=C(c1ccc(Cl)c(Cl)c1)c1cnc(Nc2ccccc2)s1 | 9 | i | 490 | -25*
Cc1cccc(OCC(=O)N(Cc2ccco2)c2c(N)n(Cc3ccccc3)c(=O)[nH]c2=O)c1 | -5 | i | 321 | ·
SMILES | Vif inh | Myeloid diff 2 | T cell HTS | Pemphigus Ab inh
COc1ccccc1-c1cccc([C@@H]2C[C@H]3[C@H](CON3C)CN2C)c1 | · | i | · | 99
COc1cc(OC)cc(-c2sc3ccc(OC)cc3c2-c2ccc(OCCN3CCCCC3)cc2)c1 | 6 | i | · | 103
Cn1nc(-c2ccc(Cl)cc2)c2cc(C(=O)N3CCN(c4ccccn4)CC3)sc21 | -10 | + | 367 | -3.6*
Cc1ccc(C(=O)OCC(=O)Nc2ccc3c(c2)OCCO3)cc1C | -2 | i | · | 69*
CCOC(=O)C1(C)CCN1C(=O)c1ccc(OC)c(F)c1 (stereo unspecified) | -6 | i | · | ·
CN(CC(=O)Nc1ccc(F)cc1)C(=O)CN1C(=O)c2cccc([N+](=O)[O-])c2C1=O | -2 | i | 979 | 97
CC(C)(C)NC(=S)N/N=C\c1ccc(-c2ccc([N+](=O)[O-])cc2)o1 | · | + | 320 | 101
NC(=O)c1ccsc1NC(=O)COC(=O)c1cc(=O)[nH]c2ccccc12 | -4 | i | 314 | 83*
Cc1c2ccccc2cc[n+]1CCCS(=O)(=O)[O-] | 0 | i | 171 | 103
CN1C(=O)NC(c2ccccc2[N+](=O)[O-])C2=C1CCCC2=O (stereo unspecified) | -1 | + | 210 | 227
CN(C)C(CNC(=O)c1ccc(-c2ccccc2)cc1)c1ccccc1 (stereo unspecified) | -10 | + | 217 | 124
CCN1CCN(c2ccc(NC(=O)c3ccc([N+](=O)[O-])o3)cc2Cl)CC1 | 31 | ? | · | 100
CCOc1ccc(NC(=O)c2ccc(CNc3c(NC4CCCCC4)c(=O)c3=O)cc2)cc1 | 10 | i | 612 | 96
O=C(O)C1CC=CCC1C(=O)NCc1ccc2c(c1)OCO2 (stereo unspecified) | -12 | + | 699 | 110
Cc1ccc([N+](=O)[O-])cc1-c1ccc(/C=C(\C#N)c2[nH]nc(N)c2C#N)o1 | 2 | i | 444 | 86*
Nc1ncnc2c1ncn2[C@@H]1O[C@H](C(=O)N2CCN(Cc3ccccn3)CC2)[C@@H](O)[C@H]1O | 1 | i | · | ·
CC[C@]1(C(=O)OC)[C@H]2C(=O)N(C)C(=O)[C@H]2[C@H]2CN=C(SCc3ccc(C)cc3)N21 | 5 | i | · | 102
COc1cccc(CN2CCC2(C)C(=O)Nc2ccc3c(c2)CCN3C(C)=O)c1F (stereo unspecified) | 6 | i | · | ·
COc1ccccc1CNC(=O)c1ccc(NC2=NC3CS(=O)(=O)CC3S2)cc1 (stereo unspecified) | 23 | i | 94 | 73
O=[N+]([O-])c1ccc(/C=C/C2=NN(c3ccccc3)C(c3ccco3)C2)o1 (stereo unspecified) | i | + | · | 180
O=C(c1ccco1)N(CCC(c1ccccc1)c1ccco1)Cc1ccc(F)cc1 (stereo unspecified) | 8 | + | 198 | 98
CCc1nc2ccc(C(=O)NCCOc3ccc(OC)cc3)cn2c1N(C)CCCc1ccccc1 | 19 | i | · | ·
COc1ccc(CN(CC(=O)NC2CCCC2)C(=O)CN2C(=O)COc3ccccc32)cc1 | 54* | i | 285 | 73
COc1cc(N2CCCC2)c(OC)cc1/C=C(/C#N)c1ccc(Br)cc1 | 9 | + | 381 | 237
O=C1CC(C(=O)Nc2ccccc2)C2(CCCC2)O1 (stereo unspecified) | -17 | + | 222 | ·
SMILES | Vif inh | Myeloid diff 2 | T cell HTS | Pemphigus Ab inh
COc1ccccc1CNC(=O)c1ccc(Cl)c(NC2=NC3CS(=O)(=O)CC3S2)c1 (stereo unspecified) | 60* | i | 643 | 99
COc1ccc(Br)c(C(=O)Nc2cccc(S(=O)(=O)N3CCOCC3)c2)c1 | -3 | i | 259 | ·
COc1cccc(CN(C)C(=O)CCNC(=O)c2ccc(Br)cc2)c1 | · | + | 935 | 103
CC(C)[C@H](NC(=O)OC(C)(C)C)c1cc(C(=O)NCCc2c[nH]c3ccccc23)c(N)s1 | · | i | · | ·
Cc1c(S(=O)(=O)c2ccccn2)c(N)n(Cc2ccccc2Cl)c1C | 5 | + | 588 | 117
CCOC(=O)c1ccc(NC(=O)C(=O)NCc2ccncc2)cc1 | -4 | i | 738 | 103
COc1ccc(/C=N/NC(=O)c2ccc(N(C)S(=O)(=O)c3ccccc3)cc2)cc1 | 13 | i | 463 | 83
